Values without a mark were called inactive. Results filed as inconclusive are left out. Active and inactive are the calls of the source.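 The calls were made as follows, unless noted: active = viability at or below 27.92% in each of two runs, the all-compound median minus 4 SD; inconclusive = no clear call, values can overlap the other calls; inactive = the rest.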
Key:
[1] = OD615 S. cerevisiae growth inhibition, permissive medium, pilot counter-assay, permissive growth control for S. cerevisiae lifespan shortening project (AID 705;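 active = growth inhibition above 25% in both replicates, a cutoff set 3 SD above the mean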); settings: OD615, 24 h, at 10 µM, active compounds read high
Summary of the method: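 assay system = Saccharomyces cerevisiae strain carrying genetically modified DeaD replicative-lifespan system | medium = SC raffinose/galactose permissive medium | dosing = 10 µM single dose, 0.25% DMSO | schedule = 24 h compound exposure at 30 °C after 4 h pre-growth | measured by = OD at 615 nm | read-out basis = growth inhibition from lowered OD615 after 24 h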

[2] = Restrictive medium S. cerevisiae growth inhibition, OD615, pilot screen of yeast lifespan reduction project, restrictive growth control (AID 706;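 active = growth inhibition above a set limit, 3 SD over mean compound inhibition, in both replicates, cut at about 43% in these data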;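 also: modified DeaD lifespan yeast strain shifted to restrictive glucose medium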); settings: OD615, 48 h, at 10 µM, active compounds read high
Summary of the method: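 Buffer or medium: CSMM-D glucose medium. Material: genetically modified Saccharomyces cerevisiae, DeaD replicative lifespan assay strain. Times: 48 h compound exposure at 30 °C. Measured by: optical density at 615 nm.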

[3] = viability gain of MRP-1-high H69AR cells under doxorubicin, pilot screen, MRP-1 activator project, CellTiter-Glo, duplicate (AID 807;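 active = viability increase at or above a cutoff of the median across tested compounds plus 3 SD, cut at about 8.5% in these data, passing the limit was not always enough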;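 also: compound pretreatment 18-22 h then 72 h combined with doxorubicin; 0% = doxorubicin alone and 100% = vehicle without doxorubicin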); settings: H69AR viability with doxorubicin, CellTiter-Glo luminescence; at 10 µM; active compounds read high
[4] = growth suppression of beta-catenin knockout HCT116, pilot screen, human colon tumor cells (AID 823;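 active = cell viability at or below a set limit in both duplicate runs, the limit being the all-compound median minus 4 SD, cut at about 23% in these data, passing the limit was not always enough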;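 also: 0% = wells killed by 20 µM Hyamine and 100% = untreated DMSO cell wells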); settings: CellTiter-Glo, 60 h, at 10 µM, active compounds read low
[5] = growth suppression of PTEN-deleted HCT116, pilot screen, cell-based, HCT116 clonal line, CellTiter-Glo (AID 824); settings: 60 h, at 10 µM, active compounds read low;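 also: 0% = 20 µM Hyamine control and 100% = vehicle cell control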
[6] = inhibitors of the yeast RAM network, pilot screen, dse1pr::URA3 reporter, 5-FOA selection (AID 869;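 active = inhibition over a set limit, the all-compound mean plus 3 SD, in both replicate runs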;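 also: 0% = DMSO wells with no growth and 100% = 10 µM 1-NA-PP1 with full growth; RAM network block rescues cells from 5-FOA so hits raise OD615 growth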); settings: S. cerevisiae dse1pr::URA3 5-FOA growth, OD615, 2 d; at 10 µM; active compounds read high; strain carries analog-sensitive mutant Cbk1 kinase

SMILES	growth inhibition [1]	growth inhibition [2]	viability increase [3]	viability [4]	viability [5]	inhibition [6]
COc1cc(/C=C/C2=NC(=O)C(C)(C)O2)ccc1O	-1.35%	6.79%	-7.42%	65.9%	71.9%	0.485%
O=C(c1cnn2ccccc12)N1CCCc2ccccc21	-3.54%	-1.29%	-1.74%	97.1%	91.9%	2.38%
Cc1ccc(-c2nn(-c3ccccc3)cc2C2SCC(=O)N2Cc2ccccc2)o1 (stereo not given)	-17.1%	-9.89%	-0.06%	74.2%	68.9%	0.94%
Cc1noc(/C=C/NCc2cccnc2)c1S(=O)(=O)N(C)CC(=O)N1CCc2ccccc21	-10.2%	-7.69%	-3.19%	91.2%	86.4%	2.5%
Cc1ccc(C)c(C(=O)Nc2c(C(N)=O)oc3ccccc23)c1	-5.56%	-1.59%	-3%	94.2%	86.7%	0.595%
CCCCn1c(Oc2ccc(C(=O)OC)cc2)nc2c1c(=O)n(C)c(=O)n2C	-10.3%	-3.88%	-2.52%	84.1%	84.1%	0.085%
CCOc1ccccc1NC1c2ccccc2C(=O)N1c1ccc(C)cn1 (stereo not given)	-14.3%	3.06%	-1.37%	88.2%	88%	0.395%
COc1ccc(N2CCN(C(=O)CCS(=O)(=O)c3cccc4nsnc34)CC2)cc1	-9.09%	-6.57%	-2.63%	95.7%	96.9%	0.895%
O=C1C2CCCN2C(c2ccc(F)cc2)N1c1ccc(Cl)cc1 (stereo not given)	-13%	-0.82%	-2.59%	76.5%	67.8%	3.84%
C=CCSc1nnc2c(n1)OC=Nc1ccccc1-2	-4.68%	29.7%	2.06%	97.9%	101%	3.17%
Clc1ccccc1-c1nnc2sc(-c3ccncc3)nn12	-1.33%	19.3%	-3.61%	106%	90.8%	0.635%
COc1ccc(OCCn2c(NC(=O)c3ccco3)nc3ccccc32)cc1	2.63%	9.83%	-6.84%	56.9%	57.9%	3.36%
O=C(Cn1c(=O)sc2ccccc21)NCc1ccccn1	1.44%	-6.78%	-1.78%	104%	93.4%	1.19%
N#Cc1c(NC(=O)CCCN2C(=O)c3ccccc3C2=O)oc(-c2ccccc2)c1-c1ccccc1	-1.81%	1.75%	2.13%	101%	94.7%	-0.33%
CN(C)c1ccc(CN(C)C2CCCCC2)cc1	2.59%	-6.2%	-1.65%	93.1%	89.7%	1.46%
CN(C)c1ccc(-c2noc(C3CCN(S(=O)(=O)c4cccc(Cl)c4)CC3)n2)cc1	-5.86%	-11.7%	3.01%	82.5%	94.2%	2.6%
O=C1CCCN1CCCNc1ncnc2c1cnn2-c1ccc(Cl)cc1	0.48%	1.48%	-0.95%	85%	77%	1.3%
COCCNc1oc(-c2ccccc2Cl)nc1C#N	-7.99%	-2.94%	-0.81%	111%	89.3%	1.51%
Cc1cccc(C)c1OCc1nnc(SCC(=O)Nc2nccs2)o1	-0.12%	0.57%	-1.15%	94%	87.4%	2.88%
O=C(CCS(=O)(=O)c1cccc2nonc12)N1CC(=O)N(CCc2ccccc2)C(=O)C1	-5.67%	-8.59%	-3.51%	95.4%	92.3%	-0.47%

SMILES	growth inhibition [1]	growth inhibition [2]	viability increase [3]	viability [4]	viability [5]	inhibition [6]
Cc1ccc(-c2nc(C(=O)NC3CCCCCC3)no2)cc1	-6.78%	5.45%	4.07%	103%	104%	-0.1%
CN(Cc1ccccc1)c1oc(COc2ccccc2F)nc1C#N	-1.62%	-8.97%	2.94%	80.2%	80.9%	1.07%
Oc1ccccc1C(=S)N1CCCCC1	8.11%	23.6%	-2.83%	94.7%	89.8%	2.25%
O=S1(=O)C=C(SCCN2CCCCC2)c2ccccc21	-4.08%	-20.4%	-7.06%	61.6%	66.9%	1.29%
CCN1CCN(CC(=O)Nc2ccc(Cl)c(Cl)c2)C(=O)C1=O	3.48%	-8.29%	-0.65%	102%	97.7%	0.63%
Cn1c(=O)oc2cc(S(=O)(=O)N3CCC(C(=O)NCC4COc5ccccc5O4)CC3)ccc21 (stereo not given)	-17.2%	-19.6%	0.66%	103%	96.8%	3.92%
Cc1ccc(Cl)cc1N1CCN(C(=O)CCS(=O)(=O)c2cccc3nonc23)CC1	3.25%	-4.52%	-3.47%	79.5%	75.4%	0.805%
COC(=O)c1ccc(C)c(NC(=O)CN(c2cc(OC)ccc2OC)S(C)(=O)=O)c1	-8.06%	-3.94%	-3.03%	75.5%	68.6%	0.035%
Cc1cc(C)n(-c2nc3ccccc3nc2Nc2ccc3c(c2)OCO3)n1	-18.7%	1.25%	6.2%	87.7%	81.7%	6.39% (active)
CCOC(=O)c1ccccc1NC1c2ccccc2C(=O)N1c1ccc(C)cn1 (stereo not given)	-11.3%	6.58%	-2.23%	72.9%	79.6%	2.52%
COc1ccc(NC(=O)c2nnn(Cc3ccc(SC)cc3)c2N)c(OC)c1	-1.88%	-10.7%	-0.11%	100%	93.1%	4.42%
CCCCCCC1C(C#N)=C(N)OC2=C1C(=O)CC(C)(C)C2 (stereo not given)	-34.7%	-40.1%	-2.49%	102%	96.7%	0.505%
COc1cccc(NC(=O)c2ccc(S(=O)(=O)N3CCCCC3)cc2)c1	4.79%	5.21%	-1.52%	95.6%	85.7%	1.28%
CCOC(=O)c1ccc(NC(=O)c2cc3ccccc3o2)cc1	-5.56%	-8.95%	1.54%	86.2%	86.6%	1%
O=C(O)c1ccc(CSc2nnc(COc3ccc(Cl)cc3Cl)o2)cc1	10.6%	20.2%	2.94%	103%	94.1%	1.22%
CCOC(=O)c1cc2c(=O)n3ccccc3nc2n(Cc2ccco2)c1=NC(=O)c1cccnc1	-1.49%	14%	3.61%	99.5%	99%	1.91%
COc1cc2c(cc1OC)C(c1ccccc1)N(C(=O)c1ccco1)CC2 (stereo not given)	-21.2%	-17.6%	-3.16%	68.4%	63.5%	2.55%
Clc1ccc(Cc2nnc(-c3cccs3)o2)cc1	-0.04%	5.1%	4.43%	106%	95.9%	0.935%
CCn1c(C(C)NC(=O)c2cccc(C)c2)nc2ccccc21 (stereo not given)	-8.83%	5.38%	-2.68%	102%	95.6%	2.54%
Brc1ccc(-c2nnc3ccc(N4CCN(c5ccccc5)CC4)nn23)cc1	7.94%	-10.7%	-5.11%	82.8%	75.5%	2.52%

Reference: PubChem BioAssay
